Results taken from ChEMBL document CHEMBL1255300, “Pharmacodynamics of the antibacterial effect and emergence of resistance to tomopenem, formerly RO4908463/CS-023, in an in vitro pharmacokinetic model of Staphylococcus aureus infection” (Antimicrob Agents Chemother, 2008).
In brackets after ≈: the same amount, converted by molar mass. Activity calls are given as the source filed them. The rule behind the calls is not given here.

How the values were obtained:
[1] = system: Staphylococcus aureus; experiment: Antibacterial activity against methicillin-resistant Staphylococcus aureus 33820 assessed as viable count at 2 times of MIC after 24 hrs using 10^6 CFU/ml inoculum; assay type: functional, organism-based
[2] = system: Staphylococcus aureus; experiment: T>MIC in methicillin-sensitive Staphylococcus aureus 5956 infected in vitro pharmacokinetic model at 750 mg, iv every 8 hrs; assay type: functional
[3] = system: Staphylococcus aureus; experiment: AUBKC (0 to 24 hrs) in methicillin-resistant Staphylococcus aureus 33829 infected in in vitro pharmacokinetic model at 1500 mg, iv every 8 hrs using 10^6 CFU/ml inoculum; assay type: functional
In short: (§1)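 Single-compartment dilutional in vitro PK model at 37°C in 10% Mueller-Hinton broth, stirred, flow 132 ml/h. […] Inoculum 10^6 CFU/ml added 45 min before dosing, or 10^8 CFU/ml run overnight. Viable counts with β-lactamase neutralisation. AUBKC by log-linear trapezoidal rule, at least triplicate.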

[4] = system: Staphylococcus aureus; experiment: Antibacterial activity against methicillin-resistant Staphylococcus aureus 33922 infected in in vitro pharmacokinetic model assessed as reduction in viable count at 750 mg, iv every 8 hrs measured after 36 hrs using 10^8 CFU/ml inoculum; assay type: functional
[5] = system: Staphylococcus aureus; experiment: Antibacterial activity against methicillin-resistant Staphylococcus aureus 33815 infected in in vitro pharmacokinetic model assessed as reduction in viable count at 1500 mg, iv every 8 hrs measured after 36 hrs using 10^6 CFU/ml inoculum; assay type: functional
In short: (§2)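 Single-compartment dilutional in vitro PK model, 37°C, stirred, in 10% Mueller-Hinton broth. […] Inoculum 10^6 CFU/ml from a 24-h plate culture was added 45 min before dosing. Viable counts by spiral plating on nutrient agar with β-lactamase neutralization. Log change was taken from time 0; detection limit 10^2 CFU/ml; at least triplicate.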

[6] = Plasma protein binding in human; assay type: ADME, cell-free; conditions: read-out: PPB
[7] = system: Staphylococcus aureus; experiment: Antibacterial activity against methicillin-resistant Staphylococcus aureus 33827 infected in in vitro pharmacokinetic model assessed as time required to 99.9% killing at 750 mg, iv every 8 hrs using 10^8 CFU/ml inoculum; assay type: functional
In short: (§3)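 Single-compartment dilutional in vitro PK model, 10% Mueller-Hinton broth, 37°C, stirred, dilution 132 ml/h. […] Inoculum 10^6 CFU/ml (added 45 min pre-dose) or 10^8 CFU/ml (run overnight). Viable counts by spiral plating, beta-lactamase neutralization, detection limit 10^2 CFU/ml. At least triplicate.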

[8] = system: Staphylococcus aureus; experiment: T>MIC for 4-log drop in count in methicillin-resistant Staphylococcus aureus 33827 in in vitro pharmacokinetic model after 24 hrs using 10^6 CFU/ml inoculum; assay type: functional
[9] = system: Staphylococcus aureus; experiment: Antibacterial activity against methicillin-resistant Staphylococcus aureus 33922 infected in in vitro pharmacokinetic model assessed as reduction in viable count at 750 mg, iv every 8 hrs measured after 48 hrs using 10^8 CFU/ml inoculum; assay type: functional
[10] = system: Staphylococcus aureus; experiment: AUBKC (0 to 24 hrs) in methicillin-resistant Staphylococcus aureus 33815 infected in in vitro pharmacokinetic model at 1500 mg, iv every 8 hrs using 10^6 CFU/ml inoculum; assay type: functional; in short: as §1
[11] = system: Staphylococcus aureus; experiment: Antibacterial activity against methicillin-resistant Staphylococcus aureus 33815 infected in in vitro pharmacokinetic model assessed as reduction in viable count at 1500 mg, iv every 8 hrs measured after 36 hrs using 10^8 CFU/ml inoculum; assay type: functional
In short: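 PK model at 37°C in 10% MHB. […] A 0.5 McFarland suspension (1 ml) was added and the model run overnight to reach 10^8 CFU/ml before dosing. Counts were spiral-plated on nutrient agar with β-lactamase. Change in log CFU/ml was measured from time 0; at least triplicate.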

[12] = system: Staphylococcus aureus; experiment: Antibacterial activity against methicillin-resistant Staphylococcus aureus 33922 by broth dilution method; assay type: functional
[13] = system: Staphylococcus aureus; experiment: Antibacterial activity against methicillin-resistant Staphylococcus aureus 33827 infected in in vitro pharmacokinetic model assessed as reduction in viable count at 1500 mg, iv every 8 hrs measured after 24 hrs using 10^6 CFU/ml inoculum; assay type: functional; in short: as §3
[14] = system: Staphylococcus aureus; experiment: AUBKC (0 to 48 hrs) in methicillin-resistant Staphylococcus aureus 33827 infected in in vitro pharmacokinetic model at 1500 mg, iv every 8 hrs using 10^6 CFU/ml inoculum; assay type: functional; in short: as §1
[15] = system: Staphylococcus aureus; experiment: AUBKC (0 to 24 hrs) in methicillin-resistant Staphylococcus aureus 33921 infected in in vitro pharmacokinetic model at 750 mg, iv every 8 hrs using 10^6 CFU/ml inoculum; assay type: functional; in short: as §1
[16] = system: Staphylococcus aureus; experiment: T>MIC for 3-log drop in count in methicillin-sensitive Staphylococcus aureus 5956 in in vitro pharmacokinetic model after 24 hrs using 10^6 CFU/ml inoculum; assay type: functional
In short: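 Dose-ranging: 7–13 simulated regimens per strain giving T>MIC of 0–100% (MIC from 10% MHB), at 106 or 10^8 CFU/ml as stated.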

[17] = system: Staphylococcus aureus; experiment: Antibacterial activity against methicillin-resistant Staphylococcus aureus 33815 infected in in vitro pharmacokinetic model assessed as reduction in viable count at 1500 mg, iv every 8 hrs measured after 48 hrs using 10^6 CFU/ml inoculum; assay type: functional; in short: as §2
[18] = system: Staphylococcus aureus; experiment: Antibacterial activity against methicillin-resistant Staphylococcus aureus 33815 assessed as viable count at 4 times of MIC after 48 hrs using 10^6 CFU/ml inoculum; assay type: functional, organism-based
In short: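 Population analysis during tomopenem dose-ranging runs in the in vitro PK model (10^6 CFU/ml, T>MIC 0-100%). […] Growth counted as log CFU/ml, detection limit 2 log10.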

[19] = system: Staphylococcus aureus; experiment: Antibacterial activity against methicillin-resistant Staphylococcus aureus 33827 assessed as viable count at 4 times of MIC after 48 hrs using 10^6 CFU/ml inoculum; assay type: functional, organism-based
[20] = system: Staphylococcus aureus; experiment: Antibacterial activity against methicillin-resistant Staphylococcus aureus 33922 infected in in vitro pharmacokinetic model assessed as reduction in viable count at 1500 mg, iv every 8 hrs measured after 48 hrs using 10^6 CFU/ml inoculum; assay type: functional
[21] = system: Staphylococcus aureus; experiment: Antibacterial activity against methicillin-resistant Staphylococcus aureus 33827 infected in in vitro pharmacokinetic model assessed as reduction in viable count at 1500 mg, iv every 8 hrs measured after 48 hrs using 10^8 CFU/ml inoculum; assay type: functional; in short: as §3
[22] = system: Staphylococcus aureus; experiment: Antibacterial activity against methicillin-resistant Staphylococcus aureus 33922 infected in in vitro pharmacokinetic model assessed as reduction in viable count at 1500 mg, iv every 8 hrs measured after 12 hrs using 10^6 CFU/ml inoculum; assay type: functional
[23] = system: Staphylococcus aureus; experiment: Antibacterial activity against methicillin-resistant Staphylococcus aureus 33921 infected in in vitro pharmacokinetic model assessed as time required to 99.9% killing at 1500 mg, iv every 8 hrs using 10^6 CFU/ml inoculum; assay type: functional
[24] = system: Staphylococcus aureus; experiment: Antibacterial activity against methicillin-resistant Staphylococcus aureus 33829 by broth dilution method; assay type: functional
In short: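 MIC by CLSI broth dilution, or by broth dilution in 10% Mueller-Hinton broth at nondoubling dilutions.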

[25] = system: Staphylococcus aureus; experiment: T>MIC for 1-log drop in count in methicillin-resistant Staphylococcus aureus 33815 in in vitro pharmacokinetic model after 24 hrs using 10^8 CFU/ml inoculum; assay type: functional
[26] = system: Staphylococcus aureus; experiment: AUBKC (0 to 24 hrs) in methicillin-resistant Staphylococcus aureus 33820 infected in in vitro pharmacokinetic model at 1500 mg, iv every 8 hrs using 10^6 CFU/ml inoculum; assay type: functional; in short: as §1

For `C[C@@H](O)[C@H]1C(=O)N2C(C(=O)O)=C(S[C@H]3C[C@@H](C(=O)N4CC[C@H](NC(=O)CNC(=N)N)C4)N(C)C3)[C@H](C)[C@H]12` [TOMOPENEM], the Activity [1] was “inactive”, the “fT>MIC” value [2] was 100% and the AUBC [3] was 30 log10CFU/ml.hr. The log10CFU/ml [4] was 5.5, the log10CFU/ml [5] was 4.2 and the fraction unbound [6] was > 0.9. The Time [7] was 12 h, the “fT>MIC” value [8] was 61% and the log10CFU/ml [9] was 5.8. It also gave an AUBC [10] of 12.5 log10CFU/ml.hr, a log10CFU/ml [11] of 3.9 and an MIC [12] of 0.5 µg/mL (≈ 0.93 µM). The log10CFU/ml [13] was 4, the AUBC [14] was 35.5 log10CFU/ml.hr and the AUBC [15] was 30.9 log10CFU/ml.hr. The “fT>MIC” value [16] was 10.1%, the log10CFU/ml [17] was 4.2 and the Activity [18] was “Active”. For the same compound, the Activity [19] was “inactive”, the log10CFU/ml [20] was 4.2 and the log10CFU/ml [21] was 5.9. The log10CFU/ml [22] was 4.2, the Time [23] was 12 h and the MIC [24] was 2 µg/mL (≈ 3.72 µM). For the same compound, the “fT>MIC” value [25] was 1% and the AUBC [26] was 23.4 log10CFU/ml.hr.
